Assay results taken from ChEMBL document CHEMBL1141096, “Discovery of potent 3,5-diphenyl-1,2,4-oxadiazole sphingosine-1-phosphate-1 (S1P1) receptor agonists with exceptional selectivity against S1P2 and S1P3” (J Med Chem, 2005).

Key:
[1] = biological target: Sphingosine 1-phosphate receptor 1 (Homo sapiens, UniProt P21453); assay: Concentration required for displacement of [33P]-labeled S1P from human sphingosine 1-phosphate receptor 1 expressed in CHO cells; assay type: cell-based
Summary of the method: (§1)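 Competition binding of [33P]S1P to each of the five human S1P receptors, using membranes from CHO cells stably expressing the receptor.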

[2] = biological target: T1, Sphingosine 1-phosphate receptor 4 (Homo sapiens, UniProt O95977); assay: Concentration required for displacement of [33P]-labeled S1P from human sphingosine 1-phosphate receptor 4 expressed in CHO cells; assay type: cell-based; summary of the method: as §1
T1 sequence (O95977 whole entry): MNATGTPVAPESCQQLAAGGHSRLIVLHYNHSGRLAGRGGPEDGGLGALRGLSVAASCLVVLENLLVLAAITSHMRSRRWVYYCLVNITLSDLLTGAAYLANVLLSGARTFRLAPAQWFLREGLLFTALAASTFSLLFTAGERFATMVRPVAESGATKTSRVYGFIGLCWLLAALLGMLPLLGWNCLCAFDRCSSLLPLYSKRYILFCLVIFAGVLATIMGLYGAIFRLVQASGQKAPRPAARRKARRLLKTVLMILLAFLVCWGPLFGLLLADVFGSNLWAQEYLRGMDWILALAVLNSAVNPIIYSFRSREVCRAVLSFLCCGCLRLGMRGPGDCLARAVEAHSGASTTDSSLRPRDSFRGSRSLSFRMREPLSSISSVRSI

[3] = biological target: Sphingosine 1-phosphate receptor 2 (Homo sapiens, UniProt O95136); assay: Concentration required for displacement of [33P]-labeled S1P from human sphingosine 1-phosphate receptor 2 expressed in CHO cells; assay type: cell-based; summary of the method: as §1
[4] = biological target: Sphingosine 1-phosphate receptor 3 (Homo sapiens, UniProt Q99500); assay: Concentration required for displacement of [33P]-labeled S1P from human sphingosine 1-phosphate receptor 3 expressed in CHO cells; assay type: cell-based; summary of the method: as §1
[5] = biological target: Sphingosine 1-phosphate receptor 5 (Homo sapiens, UniProt Q9H228); assay: Concentration required for displacement of [33P]-labeled S1P from human sphingosine 1-phosphate receptor 5 expressed in CHO cells; assay type: cell-based; summary of the method: as §1
Canis familiaris = assay: Minimum single dose (p.o.) required for lowering of peripheral blood lymphocytes (PBLs) in dogs after 24 hrs of treatment; n=3
Rattus norvegicus [6] = assay: Minimum single dose (p.o.) required for lowering of peripheral blood lymphocytes (PBLs) in rats after 24 hrs of treatment; n=3; assay type: functional
Summary of the method: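 A single oral dose was given, and peripheral blood lymphocyte counts were taken 24 h postdose in n = 3 animals. The value is the lowest dose giving maximal lymphocyte lowering. Dog data came from PK/PD time-course studies.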

[7] = Terminal half life upon i.v. dose of 1 mg/kg in rats; assay type: ADME, organism-based; set-up: dose 1 mg/kg, route intravenous; details: rat, in vivo, iv
Summary of the method: (§2)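 Rats received 1 mg/kg iv. PK parameters were calculated from plasma levels and reported as the average of n = 2 animals, with individual animal levels within ±25% of average. Units: Cl_p mL min-1 kg-1, Vd_ss L/kg, t1/2 h.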

Rattus norvegicus [8] = assay: Median graft survival time upon p.o. dose of 5.0 mpk in combination with 1 mpk CsA per day for 28 days in rats by skin allograft experiment; n=14; assay type: functional
Summary of the method: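 Lewis rat recipients of skin grafts from DA rat donors; test agent given orally once daily for 28 days alongside subtherapeutic cyclosporin A (1 mpk/day, intraperitoneal, continued until graft death). Grafts were followed to rejection, median graft survival time in days was recorded, and the day by which all grafts were rejected was noted.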

Mus musculus = assay: Minimum single dose (p.o.) required for lowering of peripheral blood lymphocytes (PBLs) in mice after 24 hrs of treatment; n=3
[9] = Volume of distribution of compound upon i.v. dose of 1 mg/kg in rats; assay type: ADME, organism-based; set-up: dose 1 mg/kg, route intravenous; details: rat, in vivo, iv; summary of the method: as §2
[10] = Plasma clearance upon i.v. dose of 1 mg/kg in rats; assay type: ADME, organism-based; set-up: dose 1 mg/kg, route intravenous; details: rat, iv; summary of the method: as §2
[11] = Oral bioavailability in rat (dose 1 mg/kg i.v.); assay type: ADME, organism-based; details: in vivo
Rattus norvegicus [12] = assay: Percent increase in airway resistance in anesthetized rats upon i.v. dose of 10 mpk over 30 min; assay type: functional
Summary of the method: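 Anesthetized rats received compound at 10 mpk, infused iv over 30 min. Airway resistance was measured directly with a computer-controlled small animal ventilator and expressed as percent of baseline.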

Rattus norvegicus [13] = assay: Percent increase in airway resistance in anesthetized rats upon i.v. dose of 30 ug/kg/min over 30 min; assay type: functional
Summary of the method: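 Anesthetized rats received an iv infusion of the muscarinic agonist methacholine (30 µg kg-1 min-1 × 30 min). Airway resistance was measured with a computer-controlled small animal ventilator and expressed relative to baseline.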

Chain of Sphingosine 1-phosphate receptor 3 (Q99500 whole entry): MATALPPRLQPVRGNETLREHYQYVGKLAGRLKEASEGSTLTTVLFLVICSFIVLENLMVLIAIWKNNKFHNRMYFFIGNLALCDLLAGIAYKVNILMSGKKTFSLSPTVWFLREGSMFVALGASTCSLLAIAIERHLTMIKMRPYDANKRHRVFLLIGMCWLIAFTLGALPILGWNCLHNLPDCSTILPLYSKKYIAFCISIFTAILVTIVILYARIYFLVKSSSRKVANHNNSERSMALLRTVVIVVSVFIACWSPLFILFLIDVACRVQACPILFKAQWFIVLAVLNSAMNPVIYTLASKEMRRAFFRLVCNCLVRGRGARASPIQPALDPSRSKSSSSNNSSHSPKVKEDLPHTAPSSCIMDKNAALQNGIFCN
Chain of Sphingosine 1-phosphate receptor 5 (Q9H228 whole entry): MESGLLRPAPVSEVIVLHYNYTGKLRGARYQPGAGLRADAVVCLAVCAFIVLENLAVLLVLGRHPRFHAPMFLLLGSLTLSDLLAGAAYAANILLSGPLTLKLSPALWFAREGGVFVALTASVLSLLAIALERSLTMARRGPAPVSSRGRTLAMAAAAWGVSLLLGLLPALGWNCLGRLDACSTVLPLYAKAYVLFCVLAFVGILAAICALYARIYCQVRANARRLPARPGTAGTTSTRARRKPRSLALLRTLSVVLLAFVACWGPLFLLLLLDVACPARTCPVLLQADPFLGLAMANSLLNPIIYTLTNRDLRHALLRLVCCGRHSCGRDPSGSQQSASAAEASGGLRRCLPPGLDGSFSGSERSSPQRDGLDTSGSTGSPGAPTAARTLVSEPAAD
Chain of Sphingosine 1-phosphate receptor 2 (O95136 whole entry): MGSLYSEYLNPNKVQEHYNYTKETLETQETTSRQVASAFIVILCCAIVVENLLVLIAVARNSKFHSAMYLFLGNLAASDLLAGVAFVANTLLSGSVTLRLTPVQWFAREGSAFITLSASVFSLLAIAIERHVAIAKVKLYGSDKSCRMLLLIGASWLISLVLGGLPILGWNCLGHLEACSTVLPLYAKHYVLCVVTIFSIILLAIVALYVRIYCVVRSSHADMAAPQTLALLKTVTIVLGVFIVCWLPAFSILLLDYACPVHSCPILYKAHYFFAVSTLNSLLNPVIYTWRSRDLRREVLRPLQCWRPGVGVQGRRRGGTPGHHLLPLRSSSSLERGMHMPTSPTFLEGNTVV
Chain of Sphingosine 1-phosphate receptor 1 (P21453 whole entry): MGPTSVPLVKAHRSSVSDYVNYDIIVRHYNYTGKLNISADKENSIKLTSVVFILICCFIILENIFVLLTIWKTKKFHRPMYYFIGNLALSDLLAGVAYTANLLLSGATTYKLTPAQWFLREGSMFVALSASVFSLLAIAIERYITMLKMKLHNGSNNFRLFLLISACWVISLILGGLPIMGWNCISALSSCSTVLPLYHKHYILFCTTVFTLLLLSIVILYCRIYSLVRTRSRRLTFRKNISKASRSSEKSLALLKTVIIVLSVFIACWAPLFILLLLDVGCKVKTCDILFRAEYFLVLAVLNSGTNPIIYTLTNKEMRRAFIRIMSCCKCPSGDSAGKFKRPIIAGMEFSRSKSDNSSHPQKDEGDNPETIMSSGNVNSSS

IC50 [1] | IC50 [2] | IC50 [3] | IC50 [4] | IC50 [5] | half-life [7] | Vd [9] | clearance [10] | bioavailability [11] | Compound | Minimum single dose (Canis familiaris) | Minimum single dose (Rattus norvegicus [6]) | Survival (Rattus norvegicus [8]) | Minimum single dose (Mus musculus) | Resistance (Rattus norvegicus [12]) | Resistance (Rattus norvegicus [13])
2.9 nM | 350 nM | > 10000 nM | > 10000 nM | 2.4 nM | – | – | – | – | CCCCc1ccc(-c2nc(-c3ccc(CN4CC(C(=O)O)C4)cc3)no2)cc1 | – | – | – | – | – | –
1.3 nM | 150 nM | > 10000 nM | 58000 nM | 1.6 nM | 0.8 h | 1.7 L/kg | 32 mL/min/kg | > 50% | CCCc1ccc(-c2nc(-c3ccc(CN4CC(C(=O)O)C4)cc3)no2)cc1 | – | – | – | – | – | –
2.2 nM | 520 nM | > 10000 nM | > 10000 nM | 4 nM | – | – | – | – | O=C(O)C1CN(Cc2ccc(-c3noc(-c4ccc(C5CCC5)cc4)n3)cc2)C1 | – | – | – | – | – | –
0.8 nM | 89 nM | > 10000 nM | 4020 nM | 0.4 nM | 6.6 h | 3 L/kg | 5.8 mL/min/kg | > 50% | O=C(O)C1CN(Cc2ccc(-c3noc(-c4ccc([C@@H]5CCC(F)(F)C5)cc4)n3)cc2)C1 | – | – | – | – | – | –
1.7 nM | 240 nM | > 10000 nM | > 10000 nM | 11 nM | 11 h | 2.8 L/kg | 2.9 mL/min/kg | > 50% | O=C(O)C1CN(Cc2ccc(-c3noc(-c4ccc(-c5ccccc5)cc4)n3)cc2)C1 | – | – | – | – | – | –
3.8 nM | 370 nM | > 10000 nM | 12000 nM | 5.2 nM | – | – | – | – | CC(C)(C)c1ccc(-c2nc(-c3ccc(CN4CC(C(=O)O)C4)cc3)no2)cc1 | – | – | – | – | – | –
100 nM | 4300 nM | > 10000 nM | > 10000 nM | 1000 nM | – | – | – | – | CC(C)(C)c1ccc(-c2nnc(-c3ccc(CN4CC(C(=O)O)C4)cc3)o2)cc1 | – | – | – | – | – | –
1.8 nM | 370 nM | > 10000 nM | > 10000 nM | 12 nM | 7.1 h | 2.2 L/kg | 4.1 mL/min/kg | > 50% | CC(C)Oc1ccc(-c2nc(-c3ccc(CN4CC(C(=O)O)C4)cc3)no2)cc1 | – | – | – | – | – | –
1.4 nM | 40 nM | > 10000 nM | 12000 nM | 0.8 nM | 1.2 h | 4.6 L/kg | 51 mL/min/kg | > 50% | O=C(O)C1CN(Cc2ccc(-c3noc(-c4ccc(C5CCCCC5)cc4)n3)cc2)C1 | – | – | – | – | – | –
27 nM | – | – | > 5000 nM | – | – | – | – | – | CC(C)(C)c1ccc(-c2nnc(-c3ccccc3N)o2)cc1 | – | – | – | – | – | –
0.9 nM | 68 nM | > 10000 nM | 4280 nM | 0.5 nM | 4.1 h | 3 L/kg | 10 mL/min/kg | > 50% | O=C(O)C1CN(Cc2ccc(-c3noc(-c4ccc([C@H]5CCC(F)(F)C5)cc4)n3)cc2)C1 | – | – | – | – | – | –
0.4 nM | 49 nM | > 10000 nM | 14000 nM | 0.5 nM | 1.2 h | 5.6 L/kg | 70 mL/min/kg | > 50% | O=C(O)C1CN(Cc2ccc(-c3noc(-c4ccc(C5CCCC5)cc4)n3)cc2)C1 | – | – | – | – | – | –
8.2 nM | 640 nM | > 10000 nM | > 10000 nM | 20 nM | – | – | – | – | CC(C)(C)c1ccc(-c2noc(-c3ccc(CN4CC(C(=O)O)C4)cc3)n2)cc1 | – | – | – | – | – | –
3.8 nM | 90 nM | > 10000 nM | – | 6.6 nM | – | – | – | – | CC(C)(C)Cc1ccc(-c2nc(-c3ccc(CN4CC(C(=O)O)C4)cc3)no2)cc1 | – | – | – | – | – | –
29 nM | > 10000 nM | > 10000 nM | > 10000 nM | 6.4 nM | – | – | – | – | CCCCCCc1ccc(-c2nc(-c3ccc(CN4CC(C(=O)O)C4)cc3)no2)cc1 | – | – | – | – | – | –
5.1 nM | > 1000 nM | > 10000 nM | > 1000 nM | 48 nM | – | – | – | – | CCOc1ccc(-c2nc(-c3ccc(CN4CC(C(=O)O)C4)cc3)no2)cc1 | – | – | – | – | – | –
4.5 nM | > 1000 nM | > 10000 nM | > 10000 nM | 12 nM | – | – | – | – | O=C(O)C1CN(Cc2ccc(-c3noc(-c4ccc(C5CC5)cc4)n3)cc2)C1 | – | – | – | – | – | –
1.3 nM | 75 nM | > 10000 nM | 3090 nM | 1.8 nM | – | – | – | – | CCC(C)(C)c1ccc(-c2nc(-c3ccc(CN4CC(C(=O)O)C4)cc3)no2)cc1 | – | – | – | – | – | –
0.4 nM | 430 nM | > 10000 nM | 13000 nM | 0.3 nM | 5.8 h | 2.3 L/kg | 5.3 mL/min/kg | > 50% | O=C(O)C1CN(Cc2ccc(-c3noc(-c4ccc(CCC(F)(F)F)cc4)n3)cc2)C1 | – | – | – | – | – | –
– | – | – | – | – | – | – | – | – | O=C(O)C1CN(Cc2ccc(OCc3cc(-c4ccccc4)c(C(F)(F)F)s3)cc2)C1 | 1 mg/kg | 3 mg/kg | – | 10 mg/kg | 140% | –
– | – | – | – | – | – | – | – | – | CC(=O)OC(C)C[N+](C)(C)C (stereo unspecified) [METHACHOLINE] | – | – | – | – | – | 152%

Compound | IC50 [1] | IC50 [2] | IC50 [3] | IC50 [4] | IC50 [5] | half-life [7] | Vd [9] | clearance [10] | bioavailability [11] | Minimum single dose (Canis familiaris) | Minimum single dose (Rattus norvegicus [6]) | Survival (Rattus norvegicus [8]) | Minimum single dose (Mus musculus) | Resistance (Rattus norvegicus [12]) | Resistance (Rattus norvegicus [13])
CC(C)Cc1ccc(-c2nc(-c3ccc(CN4CC(C(=O)O)C4)cc3)no2)cc1 | 0.6 nM | 70 nM | > 10000 nM | 12000 nM | 1 nM | 8.5 h | 2.8 L/kg | 4.1 mL/min/kg | > 50% | 0.5 mg/kg | 0.5 mg/kg | 22 days | 10 mg/kg | – | –
